Test system: MS2 coat protein
Assay: apparent Kd, MS2 coat protein; higher = weaker binding; RNA-MaP array; FMN 200 µM where present
Summary of the method: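 Green signal was scaled to red-channel RNA signal and control-cluster median Fmax, and the apparent Kd was taken as the median of filtered per-cluster binding-curve fits. The binding series used SNAP-549-labelled MS2 coat protein from 0.7 or 1.5 nM, doubling to 3 µM, on designs transcribed by stalled E. coli RNA polymerase on Illumina sequencing-chip clusters. Each series ran without and then with constant ligand in 100 mM Tris-HCl pH 7.5, 80 mM KCl, 4 mM MgCl2, BSA, DTT, yeast tRNA and Tween-20.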

[1] = designed as: OFF switch for flavin mononucleotide, no ligand
[2] = ligand present: flavin mononucleotide, designed as: OFF switch for flavin mononucleotide
[3] = designed as: ON switch for flavin mononucleotide, no ligand
[4] = ligand present: flavin mononucleotide, designed as: ON switch for flavin mononucleotide

| Sequence | apparent Kd [1] [nM] | apparent Kd [2] [nM] | apparent Kd [3] [nM] | apparent Kd [4] [nM] |
| --- | --- | --- | --- | --- |
| AGCACGAAAGUGCAACGAUGUACGAGAAGGACAUGAGGAUCACCCAUGUCGCUGUAACAGCAAAUGUAGGAUAUCGUACAUCGA | 5.14 | 5.7 | – | – |
| AGGUAACAUGAGGAUCACCCAUGUCAGGAUAUCAGUAAGAUGAGUAUAGAAUAGAGUAUGAGAAGGGACUAUAU | 36.5 | 28.6 | – | – |
| GUGGUGUAGAUACAGGAUAUGUUGCUCGUAACAUGAGGAUCACCCAUGUAUCUAUGAGAUUAAAUGCAGAAGGGUGCACACCACG | – | – | 330 | 23.3 |
| ACAGAGGCUGACAUGAGGAUCACCCAUGUUAGAUUGUUAUGUCAGGAUAUUAUCUGGCAACCAGAUGAGAAGGGACCCUCUGUG | – | – | 22.6 | 7.54 |
| AUGUUACAUGAGGAUCACCCAUGUGAGGAUAUGUGUACUGGUAAAAAAGUGUUUGGCCACAGAAGGCAUUUGGA | 29.1 | 31.2 | – | – |
| AUACAUGAGGAUCACCCAUGUUACUGGGUCUUUUUAGAACGUAGAAGGAUGUUUUUAUAAAUAACAUAGGAUAUACAAUAUUGU | 59.6 | 49.9 | – | – |
| UUGUUUUGAAAUUAACAUGAGGAUCACCCAUGUCUUGACACAGAGGAUAUACAUGAAUGUAGGUAGUAGAAGGCUGUUUAGUGU | – | – | 79.5 | 60 |
| UCGUAUACACAAGGAUAUCAAUGAUUUGUGGAUCCUACAUGAGGAUCACCCAUGUUUUUAUAUUUUGAGAAGGUGUAGUGUCUU | – | – | 417 | 608 |
| CACCGUUAGUGAGGAUAUAGUACAUGAGGAUCACCCAUGUAAUAAAUGAGAAUUUCGGAUGUAUGCUAGAAGGCACAAAUCGGC | 60.4 | 65.8 | – | – |
| GGAUAGGACAGAGGAUAUACGUGCUAGAGAUACUAGCAACAUUUCCUCACAUGAGGAUCACCCAUGUAGAAGGCUGUCCUAUCG | 8.16 | 190 | – | – |
| AUUUUAUAAUAGAAGGAGGACUUCAUGAGGAUCACCCAUGUGUUAGUACUUAGGAUAUGUAAUAACAUGAGGAUCACCCAUGUC | – | – | 38.3 | 43.3 |
| GACUGCAUGUAAGGAUAUCGACUGGAAUACAGUCGAGAAGGUACAUGAGGAUCACCCAUGUAAUAAGAUCAAUAAUAAGCAGUC | 14.9 | 33.1 | – | – |
| ACGGCAAUCACAGGAUAUGGUUACAUGAGGAUCACCCAUGUCAAGGGUCUAAUUAGGUAUAACUACCAGAAGGGUGAAGGCCUA | 74.4 | 105 | – | – |
| UCAAGUAUGUAGGAUAUGAUGUGAUUUUACAUAUCAGAAGGACGUACAUGAGGAUCACCCAUGUAACUUGCAUG | 112 | 42.2 | – | – |
| CGUGCUAUGUAGAAGGCAGAUCUGAUUCAGAUCUGAGGAUAUACAUGAGGAUCACCCAUGUUAUGCACCAGCACGAGAGUGCAA | 6.31 | 10.5 | – | – |
| CCGCCACAUGAGGAUCACCCAUGUCAGGAUAUCUAUCAUAGCAUCGAAAGAUGCGGGUAGAGAAGGGACUAUCC | 28.8 | 32.2 | – | – |
| UCUCGACAUGAGGAUCACCCAUGUCAGGAUAUUGUAUUAGAGGUUUUUUACCUUAUAACAAGAAGGGAUGUGUG | 22.9 | 26.8 | – | – |
| AUAGAAGACUAGAAGGAGGUUUAAUAAUAUUGUCGAGGUAUUGUUGAAUUUAGGAUAUGGGACAUGAGGAUCACCCAUGUUUUG | – | – | 24 | 16.2 |
| AAGACCAGAGGAUAUCAGACGCGGCACAUGAGGAUCACCCAUGUAUUCCCGUCUGCCGACUGAGAAGGUUGGAAAG | 12.5 | 17 | – | – |
| GGGUACAUCGGAGGAUAUCAUGUAAAUACAUGAGGAUCACCCAUGUCGAGGGAGACAUCGGAGAUUGAGAAGGCCGAUGUACCG | – | – | 57.4 | 460 |
| AAAUACCGGUGAGGAUAUUUUUAAUAGAGCUUUAUGAUAUACAUGAGGAUCACCCAUGUUACGUUAAAGAAGGCAUCGGAUAAA | 18.4 | 16.6 | – | – |
| AUUGUUGUUGUGAGGAUAUCGUUGAUUUUUUGAAACGAGAAGGCACAUGAGGAUCACCCAUGUUAGUUGUUGGU | 96.4 | 311 | – | – |
| UAUUUAUAGCAAGGAUAUGAUUAUUAUUAUUUAUCAGAAGGUGCACAUGAGGAUCACCCAUGUUUUAUAAUUUGUAAUUUAAUU | 55.6 | 21.8 | – | – |
| AAUUGUAGAACAAUCACUACCAGUCAGGAUAUACAUGAGGAUCACCCAUGUCGUGUCGACAGCAUGUAGAAGGGACGGUUAUAU | 51.6 | 115 | – | – |
| GUAAGCUCGUGAGGAUAUACAACACUGCUUCGGCAGUGUAUUAAGAUCACAUGAGGAUCACCCAUGUAGAAGGCACGAGCUGAU | 13.8 | 245 | – | – |
| GUUACAUGAGGAUCACCCAUGUAUGUGUGGGAGUAAGUGUCUUAGGAUAUCUAUCAUUUAAUAUAAGAGAAGGAAGAUUGUUGU | – | – | 109 | 140 |
| UCAUAUUUACAAGGAUAUCAAUAUAAUAUAAUACCAACAUGAGGAUCACCCAUGUAUUAGCGUAAUGAGAAGGUGUAUUGUCGG | – | – | 51.2 | 41.4 |
| AUCUUGAGAGGAUAUACAUGAGGAUCACCCAUGUUGCUAACACCAUGAGCUCAUUUACGUAGAAGGCUCAUUUG | 18 | 18.6 | – | – |

| Sequence | apparent Kd [1] [nM] | apparent Kd [2] [nM] | apparent Kd [3] [nM] | apparent Kd [4] [nM] |
| --- | --- | --- | --- | --- |
| GGUCCAUCAUGAGGAUAUGGCACCUUAUUUGUGCCAGAAGGCAUGUCGAUAGACAUGAGGAUCACCCAUGUAAUAAAUUGGACC | – | – | 1430 | 104 |
| UGUCGGAGCAGAGGAUAUACAUGAGGAUCACCCAUGUAAUAAAUCCAAGCCUGGAAACAGGCAAUGUAGAAGGCUGCUCCGACA | 16.8 | 80.2 | – | – |
| UUCAACGAUGAAGGAUAUGUAUAAACAUGAGGACAUGAGGAUCACCCAUGUUGAUCACCCAUGUAGCAGAAGGUCAACAUGAGG | – | – | 360 | 142 |
| UUAAUUAACAAGAAGGCAUACAUGAGGAUCACCCAUGUUGUACAUGGAUAAUGAGGAUAUUGCUAAUAAUUAUUUUUCUUAAUU | 47.6 | 35.5 | – | – |
| UCAUGUUUAGAGGAUAUGAUUACUUUUGAGUAAUCAGAAGGCUAGACAUGAGGAUCACCCAUGUCAUAACAUGA | 90 | 112 | – | – |
| GAGUGACAUGAGGAUCACCCAUGUGAGGAUAUCGGACGGACCAAAUUAACAACAAACGCGAGAAGGCACAUCGG | 76.4 | 79.5 | – | – |
| GUAGCUAUCGGAGGAUAUUCAUACCGUAAACGGACAUGAGGAUCACCCAUGUAGCGAAAGCCUUGGGAGAAGGCCGAUAGCUAC | – | – | 942 | 88.8 |
| ACAUACAUGACAUGACAUGAGGAUCACCCAUGUCCAUGUUACAAGGAUAUGUACAUGAAACAUGUACAGAAGGUGUAUUGGACU | 13.1 | 18 | – | – |
| GCACGGCAUGUAGGAUAUCGAGCUCCGGGAGCUCGAGAAGGACAUGAGGAUCACCCAUGUGCUCACAGUGAGUGAGUGCUGUGC | 19.7 | 38.8 | – | – |
| UGAAAUCAUGUAGGAUAUGCAUGGCGAAGCUACGCAGAAGGACAUGAGGAUCACCCAUGUUAUAGCUACCCAGUUCGGUGGCAG | 46.2 | 174 | – | – |
| UGGUACUAGGGAGGAUAUGGGAAGAUACAUGAGGAUCACCCAUGUUUAAGAAUGCCGAGAGGCAACUAGAAGGCCUUAGUACCU | – | – | 504 | 20.8 |
| AGAUAGGAUGCAGGAUAUCUAUCUUGAAUGAGGAGAGAAGGGCAAGUAGAUAGAUAAGCCUCAUGACAUGAGGAUCACCCAUGU | 14.1 | 12.9 | – | – |
| AUAUUCAGAGGAUAUGCGCAUAGAUAAGACUUUUUUUCUUAACAUGAGGAUCACCCAUGUAGAAGGCUGUAAUA | 20.1 | 17.5 | – | – |
| UGUACAUUAUUAAGUAAUUAGGCGAAGGAUAUAUAACAUGAGGAUCACCCAUGUACUAAAUUGAAGUAGAAGGUUGAGCAUUUC | – | – | 16.2 | 13.7 |
| GUUAUUAUUAGUUCAUACUAUAAGAUAGAAGGUGAAUAAUUGACAUGAGGAUCACCCAUGUAAUUCAAGGAUAUGUAGAUACUC | – | – | 32 | 17.6 |
| CCGGAAAGGAAGGAUAUGCUAGACGAGAGUCUAGCAGAAGGUCCUACAUGAGGAUCACCCAUGUGGCCUCCCGG | 139 | 627 | – | – |
| GAGUAGAUCCGAGGAUAUACAAUCCGGAAACGGUACAUGAGGAUCACCCAUGUAGAAGGCGGAUCUACAGGUACUAAAGUACCA | 6.24 | 8.12 | – | – |
| CGUGCGUAUGUGAGGAUAUGCUGGUCCUUGGAUCGGCAGAAGGCACAUGAGGAUCACCCAUGUGGUGUCGUGCA | 376 | 30.3 | – | – |
| GCUAGUCAUGUCAGGAUAUGCAGUUCCUUGGAACUGCAGAAGGGACAUGAGGAUCACCCAUGUGCCUAGCUAGC | 41.1 | 357 | – | – |
| AUAUGAUUAAGAGGAUAUAUACAACAUGAGGAUCACCCAUGUACCCAUGUAGUAGAAGGUUUGUUUUUAUAUAAUAAUAUAAUU | – | – | 74.8 | 52.1 |
| AGAGUGUGAGGAUAUAUGGUGAAGAUGAAGGGAUAGAAGGAGUAGAAGGUACAUGAGGAUCACCCAUGUUAGGA | 25.2 | 25.7 | – | – |
| CCGCCUCUAGUCAGGAUAUUUACGGAAGAGCACGAAGAGAAGGGACAUGAGGAUCACCCAUGUUUGAUCACGGC | 30.5 | 31.4 | – | – |
| AGGGCUGCUCAGGAUAUCCGUAAAAGCCGAGAAGGAGAAGGGAGCACAUGAGGAUCACCCAUGUGAUCCGAAAA | 21.6 | 44 | – | – |
| ACGUUUUUUGAGGAUAUGCGACGUUUUUUCGUCGUAGAAGGCGAUACAUGAGGAUCACCCAUGUUUAUGGGCAU | 126 | 174 | – | – |
| GAGCGCUGUCAAGGAUAUCCGAAAAGAAAAUAAGGAGAAGGUGACAUGAGGAUCACCCAUGUGCACUGGGUGGACGCGCGCUCC | 459 | 256 | – | – |
| UUUAAUUUAAUUAAGAUCACAUGAGGAUCACCCAUGUAAUUAUAGGAUAUCAGCUCGUUUAGAGCUGAGAAGGAUAAUUACAUA | 78.9 | 53.4 | – | – |
| GUCAGCUCGUGAGGAUAUACAACACUGCUUCGGCAGUGUAUUAAGAUCACAUGAGGAUCACCCAUGUAGAAGGCACGUGCUGAU | 12.5 | 276 | – | – |

— the EternaBench riboswitch data
